Measured values: ChEMBL document CHEMBL1128731, “Furanfurin and thiophenfurin: two novel tiazofurin analogues. Synthesis, structure, antitumor activity, and interactions with inosine monophosphate dehydrogenase” (J Med Chem, 1995)

Key:
[1] = test system: K562; assay: Compound was tested for its effect on UTP ribonucleotide levels of K562 cell at 10 uM concentration; assay type: functional, Homo sapiens
In short: (§1)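 K562 cells (1×10^7) were treated with saline or agent for 2 h at 37 °C, harvested by centrifugation and washed with cold saline. They were extracted with cold 10% trichloroacetic acid, neutralized with 0.5 M tri-n-octylamine in freon, and analyzed by HPLC. Levels are in nmol/g and expressed as % of saline control. Significance was set at p < 0.05.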

[2] = test system: HL-60; assay: Inhibitory concentration against human HL-60 cell line(activity expressed as range); assay type: functional, cell-based
In short: (§2)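 Antiproliferative assay scoring [125I]-5-iodo-2'-deoxyuridine incorporation into DNA after 72 h drug–cell contact. Run on normal human bone marrow from five donors and in three assays on HL-60. Ratio is antilog(mean log IC50 or IC90) on bone marrow over the same on HL-60. Range limits are antilog(mean log IC50 ± 2SD).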

[3] = test system: K562; assay: Compound was tested for its effect on CTP ribonucleotide levels of K562 cell at 100 uM concentration; assay type: functional, Homo sapiens; in short: as §1
[4] = test system: K562; assay: Compound was tested for its effect on CDP ribonucleotide levels of K562 cell at 10 uM concentration; assay type: functional, Homo sapiens; in short: as §1
[5] = test system: K562; assay: Compound was tested for its effect on CTP ribonucleotide levels of K562 cell at 50 uM concentration; assay type: functional, Homo sapiens; in short: as §1
[6] = test system: B16; assay: Inhibitory concentration against B16 melanoma cell lines; assay type: functional, cell-based; conditions: Mus musculus
In short: (§3)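 Cells in log phase plated with a range of drug concentrations (B16 5×10^3 cells/well; P388, L1210, LLC 10^4 cells/well; HL-60, K562, LoVo 2.5×10^5 cells/well). Growth read by modified MTT after 72 h drug contact at 37 °C. IC50 taken as the concentration reducing optical absorption by 50%, from Chou regression analysis. Maximum concentration tested 200 μM.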

[7] = test system: K562; assay: Compound was tested for its effect on NAD ribonucleotide levels of K562 cell at 10 uM concentration; assay type: functional, Homo sapiens; in short: as §1
[8] = test system: K562; assay: Compound was tested for its effect on UTP ribonucleotide levels of K562 cell at 100 uM concentration; assay type: functional, Homo sapiens; in short: as §1
[9] = test system: K562; assay: Compound was tested for its effect on CDP ribonucleotide levels of K562 cell at 100 uM concentration; assay type: functional, Homo sapiens; in short: as §1
[10] = test system: K562; assay: Compound was tested for its effect on ATP ribonucleotide levels of K562 cell at 50 uM concentration; assay type: functional, Homo sapiens; in short: as §1
[11] = test system: Mus musculus; assay: Average weight change of mice from onset to termination of drug treatment at 25 mg/kg dose; assay type: functional
In short: (§4)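 Female BD2F1 mice (8 weeks, 20–22 g), eight per group, injected ip with 10^5 L1210 cells on day 0. From 24 h later, drug in 0.9% NaCl was given ip once daily for 9 days. Body weight change was averaged from onset to termination of treatment. Early deaths from toxicity were recorded.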

[12] = test system: K562; assay: Compound was tested for its effect on ATP ribonucleotide levels of K562 cell at 100 uM concentration; assay type: functional, Homo sapiens; in short: as §1
[13] = test system: K562; assay: Compound was tested for its effect on UDP ribonucleotide levels of K562 cell at 50 uM concentration; assay type: functional, Homo sapiens; in short: as §1
[14] = test system: K562; assay: Compound was tested for its effect on UMP ribonucleotide levels of K562 cell at 50 uM concentration; assay type: functional, Homo sapiens; in short: as §1
[15] = test system: Mus musculus; assay: Average weight change of mice from onset to termination of drug treatment at 400 mg/kg dose; early death due to toxicity; assay type: functional, organism-based; design: dose 400 mg/kg; in short: as §4
[16] = test system: K562; assay: Compound was tested for its effect on ADP ribonucleotide levels of K562 cell at 10 uM concentration; assay type: functional, Homo sapiens; in short: as §1
[17] = test system: K562; assay: Compound was tested for its effect on NAD ribonucleotide levels of K562 cell at 50 uM concentration; assay type: functional, Homo sapiens; in short: as §1
[18] = test system: K562; assay: Compound was tested for its effect on IMPDH activity against K562 cells at 50 uM concentration; assay type: functional, Homo sapiens
In short: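 Log-phase K562 cells (1×10^6/mL) were exposed to saline or agent for 2 h at 37 °C, washed and lysed (Tris-HCl pH 7.4, NaCl, MgCl2, 0.5% NP-40, aprotinin). The cleared supernatant was incubated 30 min at 37 °C with 286 μM [2,8-3H]IMP and 1 mM NAD. Tritium release was counted by scintillation. Activity is nmol XMP/h/mg protein, also given as % of control.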

[19] = test system: Mus musculus; assay: Compound was tested for ratio of survival time of treated to control mice x100 at 400 mg/kg dose; assay type: functional
In short: (§5)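 Female BD2F1 mice (8 weeks old, 20–22 g), eight per group, injected ip with 10^5 L1210 leukemia cells on day 0. Starting 24 h later, drug dissolved in 0.9% NaCl given ip once daily for 9 consecutive days. % T/C = survival time of treated/control mice × 100. Body weight change tracked from start to end of treatment.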

[20] = test system: Mus musculus; assay: Average weight change of mice from onset to termination of drug treatment at 100 mg/kg dose; early death due to toxicity; assay type: functional, organism-based; design: dose 100 mg/kg; in short: as §4
[21] = test system: K562; assay: Compound was tested for its effect on GDP ribonucleotide levels of K562 cell at 100 uM concentration; assay type: functional, Homo sapiens; in short: as §1
[22] = test system: K562; assay: Compound was tested for its effect on UDP ribonucleotide levels of K562 cell at 100 uM concentration; assay type: functional, Homo sapiens; in short: as §1
[23] = test system: K562; assay: Compound was tested for its effect on GDP ribonucleotide levels of K562 cell at 10 uM concentration; assay type: functional, Homo sapiens; in short: as §1
[24] = test system: K562; assay: compound was tested for its effect on IMPDH activity against K562 cells at 50 uM concentration; assay type: functional, Homo sapiens
In short: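 K562 cells (1×10^6/mL, log phase) exposed 2 h at 37 °C to 10, 50 or 100 μM drug, or to saline. Cells washed and lysed in Tris-HCl pH 7.4/NaCl/MgCl2/NP-40/aprotinin, and the 13000g supernatant used as enzyme. Enzyme incubated 30 min at 37 °C with 286 μM [2,8-3H]IMP and 1 mM NAD. Tritium release counted; activity in nmol XMP/h/mg protein, as % of saline control.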

[25] = test system: K562; assay: Compound was tested for its effect on GTP ribonucleotide levels of K562 cell at 50 uM concentration; assay type: functional, Homo sapiens; in short: as §1
[26] = test system: K562; assay: Compound was tested for its effect on GMP ribonucleotide levels of K562 cell at 50 uM concentration; assay type: functional, Homo sapiens; in short: as §1
[27] = species on record: Homo sapiens; assay: Inhibitory concentration range against human bone marrow; assay type: functional, organism-based; in short: as §2
[28] = test system: Mus musculus; assay: Compound was tested for ratio of survival time of treated to control mice x100 at 25 mg/kg dose; assay type: functional; in short: as §5
[29] = test system: P388; assay: Inhibitory concentration against P388 murine lymphocytic leukemia cell lines; assay type: functional, cell-based; conditions: Mus musculus; in short: as §3
[30] = test system: K562; assay: Compound was tested for its effect on UMP ribonucleotide levels of K562 cell at 10 uM concentration; assay type: functional, Homo sapiens; in short: as §1
[31] = test system: K562; assay: Compound was tested for its effect on ATP ribonucleotide levels of K562 cell at 10 uM concentration; assay type: functional, Homo sapiens; in short: as §1
[32] = test system: K562; assay: Compound was tested for its effect on GTP ribonucleotide levels of K562 cell at 10 uM concentration; assay type: functional, Homo sapiens; in short: as §1
[33] = test system: K562; assay: Compound was tested for its effect on NAD ribonucleotide levels of K562 cell at 100 uM concentration; assay type: functional, Homo sapiens; in short: as §1
[34] = test system: Lewis lung carcinoma cell line; assay: Inhibitory concentration against LLC Lewis lung carcinoma; assay type: functional, cell-based; conditions: Mus musculus; in short: as §3
[35] = test system: Mus musculus; assay: Compound was tested for ratio of survival time of treated to control mice x100 at 6.2 mg/kg dose; assay type: functional; in short: as §5
[36] = test system: K562; assay: Compound was tested for its effect on IMP ribonucleotide levels of K562 cell at 10 uM concentration; assay type: functional, Homo sapiens; in short: as §1
[37] = test system: K562; assay: Compound was tested for its effect on GDP ribonucleotide levels of K562 cell at 50 uM concentration; assay type: functional, Homo sapiens; in short: as §1

NC(=O)c1csc([C@@H]2O[C@H](CO)[C@@H](O)[C@H]2O)c1
Control [1]: 91% | IC50 [2]: 2.4 µM | Control [3]: 32% | Control [4]: 84% | Control [5]: 32% | IC50 [6]: 25.8 µM | Control [7]: 81% | Control [8]: 87% | Control [9]: 99% | Control [10]: 88% | Change [11]: -9.8% | Control [12]: 81% | Control [13]: 134% | Control [14]: 115% | Change [15]: Toxic | Control [16]: 122% | Control [17]: 66% | Activity [18]: 1.85 | T/C [19]: <100% | Change [20]: Toxic | Control [21]: 77% | Control [22]: 131% | Control [23]: 97% | Control [24]: 37% | Control [25]: 58% | Control [26]: 90% | IC50 [27]: 21.6 µM | T/C [28]: 168% | IC50 [29]: 3.2 µM | Control [30]: 110% | Control [31]: 92% | Control [32]: 71% | Control [33]: 63% | IC50 [34]: 11.2 µM | T/C [35]: 155% | Control [36]: 314% | Control [37]: 79%
